Hits are enriched below; roughly 2.3% of the tested compounds scored in any of these assays.
TAAR1 ag = human TAAR1 agonism. CHO RD-HGA16 TAAR1, Fluo-8 calcium fluorescence; vehicle wells 0%, saturating PEA agonist 100%. activation, % at 3 µM. actives 0.99% (n = 360,000). AID 624467;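 active means activation above the mean activation of all test compounds in the run plus 3 SD, cut at about 38% in these data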
Target sequence (Q96RJ0 whole entry, looked up): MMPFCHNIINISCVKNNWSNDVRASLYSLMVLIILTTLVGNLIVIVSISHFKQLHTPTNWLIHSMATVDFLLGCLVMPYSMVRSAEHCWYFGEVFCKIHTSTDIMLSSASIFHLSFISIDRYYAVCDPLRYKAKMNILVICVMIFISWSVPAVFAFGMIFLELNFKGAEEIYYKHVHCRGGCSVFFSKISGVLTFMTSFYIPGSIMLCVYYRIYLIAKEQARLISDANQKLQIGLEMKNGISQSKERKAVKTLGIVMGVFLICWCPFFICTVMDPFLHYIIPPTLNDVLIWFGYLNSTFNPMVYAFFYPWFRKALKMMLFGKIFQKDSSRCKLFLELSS
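Assay system: CHO-derived RD-HGA16 cells with stable Gα16 and human TAAR1; timing: 17-24 h seeding, 75 min 37 °C dye, 30 min RT; read-out: % activation from peak over basal fluorescence ratio, DMSO-to-PEA scaled; measured by: kinetic Fluo-8 calcium fluorescence; benchmarks: low control DMSO, high control PEA (EC100); doses: 3 µM single concentration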
V1aR counter = V1a receptor agonism, counter-screen for OXTR agonists | CHO-V1R cells, Fluo-8 calcium fluorescence, agonist mode; 0% DMSO, 100% 3 nM vasopressin | actives 0.25% (n = 320,000) | activation, % at 3 µM | P37288;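 active means activation above the mean activation of all tested compounds plus 3 SD, per screening run, cut at about 20% in these data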;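 further: signal is peak over basal fluorescence ratio across a 100 second FLIPR read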
OXTR potentiate = potentiators of human oxytocin receptor | P30559 | AID 2445 | actives 0.061% (n = 320,000) | activation, % at 3 µM | CHO-OTR cells, Fluo-8 calcium fluorescence, potentiator mode; 0% = oxytocin EC15, 100% = EC100;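 active means activation above that plate's cutoff, the mean activation of tested compounds plus 3 SD, cut at about 6.6% in these data, passing the limit was not always enough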;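 further: 100% uses oxytocin at 75 nM as the full agonist control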
Target sequence (P30559 whole entry, looked up): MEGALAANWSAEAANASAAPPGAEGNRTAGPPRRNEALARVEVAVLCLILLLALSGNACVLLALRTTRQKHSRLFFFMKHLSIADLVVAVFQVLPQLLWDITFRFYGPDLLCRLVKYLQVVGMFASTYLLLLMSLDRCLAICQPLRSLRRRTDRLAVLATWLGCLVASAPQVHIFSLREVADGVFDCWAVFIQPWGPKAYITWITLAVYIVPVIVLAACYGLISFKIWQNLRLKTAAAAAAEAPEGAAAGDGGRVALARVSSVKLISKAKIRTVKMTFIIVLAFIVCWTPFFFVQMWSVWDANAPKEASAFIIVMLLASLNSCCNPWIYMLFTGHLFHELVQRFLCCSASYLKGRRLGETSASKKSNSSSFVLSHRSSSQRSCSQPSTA
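Assay system: CHO cell line stably expressing human OTR | Also added: Oxytocin at about EC15, sub-maximal agonist stimulus | Times: Compound 6 min at room temperature before oxytocin, 100 s read | Measured by: Fluo-8 intracellular calcium fluorescence, ex 470-495, em 515-575 nm | Controls: EC15 oxytocin alone as 0%, 75 nM oxytocin as 100%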
OXTR ag = agonists of human oxytocin receptor. P30559. CHO-OTR cells, Fluo-8 calcium fluorescence; normalized: DMSO 0%, oxytocin 100%. activation, % at 3 µM. actives 0.32% (n = 320,000). AID 2435;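 active means activation above the mean of all tested compounds plus 3 SD, cutoff set per screening run, cut at about 20% in these data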;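 further: peak over basal fluorescence ratio from a 100 s FLIPR kinetic read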
TAAR1 antagonist = antagonists of human TAAR1; CHO RD-HGA16 TAAR1, Fluo-8 calcium fluorescence, antagonist; AID 624466; Q96RJ0; inhibition, % at 3 µM; actives 1.5% (n = 360,000);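 active means inhibition above a per-plate cutoff, the mean inhibition of test compounds on that plate plus 3 SD, cut at about 49% in these data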;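 further: 0% = DMSO plus EC80 beta-PEA response and 100% = DMSO alone without agonist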
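Test system: hTAAR1-expressing CHO RD-HGA16 cells, Gα16-coupled; Probe or stimulus: EC80 β-phenethylamine stimulus; Compound dosing: single nominal final test compound concentration of 3 µM; Timing: 140 s kinetic read after compound, 140 s after agonist; Signal: Fluo-8 calcium-sensitive fluorescence; Measure: % inhibition of agonist calcium response; Controls: DMSO and EC80 PEA controls.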
TAAR1 ag confirm = confirmation of human TAAR1 agonists; actives 82% (n = 2,400); AID 651783; CHO RD-HGA16 TAAR1, Fluo-8 calcium fluorescence; scaled: DMSO 0%, maximal phenethylamine 100%; shares compounds with TAAR1 ag; activation, % at 3 µM;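 active means activation above a cutoff set at the run's mean compound activation plus 3 SD, cut at about 39% in these data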
Ga16 nonsel ag = counter-screen for TAAR1 agonists: nonselective agonists in parental cells. shares compounds with TAAR1 ag. CHO-Ga16 parental, Fluo-8 calcium fluorescence; normalized to maximal ATP response, DMSO zero. activation, % at 3 µM. actives 50% (n = 2,400);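 active means activation above the run cutoff, the mean activation over all tested wells plus 3 SD, cut at about 12% in these data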;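 further: 0% = DMSO wells and 100% = maximal ATP response on the peak over basal ratio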
TAAR1 desens = TAAR1 response desensitization, agonist counter-screen | CHO RD-HGA16 hTAAR1, Fluo-8 calcium, beta-PEA response inhibition | actives 46% (n = 2,400) | inhibition, % at 3 µM | shares compounds with TAAR1 ag;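 active means inhibition above the run cutoff, the mean inhibition of all test compounds plus 3 SD, cut at about 49% in these data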;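 further: beta-PEA stimulus applied at its EC80; loss of beta-PEA calcium signal after compound pretreatment read as receptor desensitization; 0% = DMSO with beta-PEA at EC80 and 100% = DMSO alone without agonist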
Ga16 nonsel ant = counter-screen for TAAR1 agonists: nonselective Ga16 antagonists | actives 39% (n = 2,400) | CHO-Ga16 ATP-induced calcium, Fluo-8 fluorescence | AID 651952 | inhibition, % at 3 µM | shares compounds with TAAR1 ag;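 active means inhibition above the plate's mean compound inhibition plus 3 SD, computed per plate, cut at about 22% in these data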;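 further: 0% = EC80 ATP with DMSO and 100% = DMSO wells without ATP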
Starred values were filed as active, the others as inactive; . = no result shown.

SMILES	TAAR1 ag	V1aR counter	OXTR potentiate	OXTR ag	TAAR1 antagonist	TAAR1 ag confirm	Ga16 nonsel ag	TAAR1 desens	Ga16 nonsel ant
Fc1cccc(CCN2CCNC[C@H]2Cc2cccc3ccccc23)c1	68.3*	2.7	-13.9	5.8	21.0	80.1*	16.5*	46.3	27.4*
CCc1nc2c(c(=O)c3ccccc3n2C)c(=O)n1C1CCCCCC1	65.6*	87.9*	-18.4	47.4*	-2.6	74.0*	55.0*	30.2	12.6
CCOC(=O)c1ccc(NS(=O)(=O)c2ccc(SC)cc2)cc1	45.8*	7.6	-10.1	10.8	14.4	39.6*	19.0*	36.3	25.6*
O=[N+]([O-])c1cc(/C=N\Nc2nc(-c3ccccc3)cs2)ccc1O	69.4*	2.3	-16.8	3.6	35.7	44.3*	53.3*	37.3	28.9*
Cc1cc(C)nc(/N=C(\N)Nc2ccc(SC(F)F)cc2)n1	101.9*	28.4*	-10.4	31.8*	94.6*	98.6*	63.1*	98.3*	69.4*
CC1(C)CCC(=O)N2CC[C@H]3C[C@H](OC(=O)Nc4ccc5c(c4)OCO5)C[C@@H]1[C@H]32	5.9	-0.7	-5.0	-1.2	0.4	.	.	.	.
O=C(NCCCn1ccnc1)c1ccc(-c2cccc(Cl)c2Cl)o1	63.2*	3.6	-8.0	6.9	12.4	49.8*	33.3*	16.8	6.6
COc1ccc(OC)c(-c2cc(C(=O)O)c3cc4ccccc4cc3n2)c1	0.7	.	.	.	-5.3	.	.	.	.
CC(C)(C)C(=O)NC(=S)NNC(=O)c1ccc(Cl)cc1Cl	201.9*	121.9*	-26.2	98.1*	104.2*	144.3*	114.7*	106.7*	92.3*
Cc1onc(-c2ccccc2)c1C(=O)NNC(=S)NC(=O)c1ccc2c(c1)OCO2	89.3*	53.0*	-18.9	27.2*	46.1	94.8*	81.2*	51.9*	37.9*
C=CCN1C[C@H](COC(=O)CSc2ccccc2)Oc2cccc(F)c2S1(=O)=O	2.3	.	.	.	28.3	.	.	.	.
COCCn1c(Cc2ccccc2)nnc1SCC(=O)NC1CCCCC1	-1.1	-0.2	-6.4	0.0	7.8	.	.	.	.
COc1ccc(S(=O)(=O)N2CCCCC2)cc1NC(=O)CCCOc1ccc(C)cc1	1.1	-0.2	-5.7	-1.6	0.9	.	.	.	.
CC(C)(C)c1cc(C(=O)NNC(=O)Nc2ccccc2)n(Cc2ccccc2)n1	-1.6	0.0	-1.5	-1.1	1.2	.	.	.	.
O=C(CCCn1c(=S)[nH]c2cc3c(cc2c1=O)OCO3)NCCc1ccccc1Cl	52.2*	-1.9	-6.4	-3.1	-12.5	20.8	0.1	8.5	2.3
COc1ccc(C(OCC(O)CNCCc2ccccc2)c2ccc(OC)cc2)cc1 (configuration not stated)	104.5*	.	.	.	96.9*	104.2*	17.5*	100.8*	27.5*
Cc1cc(Br)cc2c1NC(=O)C2(c1c(C)n(C)n(-c2ccccc2)c1=O)c1c(C)n(C)n(-c2ccccc2)c1=O	7.0	-0.6	-9.1	-0.9	-35.0	.	.	.	.
O=C(CCl)NC1(C(=O)O)CCCC1	1.2	.	.	.	-0.4	.	.	.	.
CC(=O)NC(=S)Nc1ccccc1N1CCN(C(=O)c2ccccc2)CC1	14.8	1.4	-4.2	0.7	6.4	.	.	.	.
O=[N+]([O-])c1cc(Cl)c(O)c2ncccc12	0.2	.	.	.	8.7	.	.	.	.
O=C(CCCCCn1c(=S)[nH]c2ccc(N3CCOCC3)cc2c1=O)NCCc1ccccc1	55.2*	0.3	1.1	0.1	22.3	69.7*	2.5	41.7	10.4
CCC1CN(C(=O)N2CCC(C(=O)NCCc3ccccc3)CC2)c2ccccc2O1 (configuration not stated)	53.0*	6.7	-11.6	6.6	57.8*	84.2*	15.7*	83.0*	34.2*
O=C(CSc1nnnn1C1CCCCC1)Nc1ccccc1F	-0.9	2.4	-15.0	-0.7	13.3	.	.	.	.
O=C(c1cc2c(c(-c3cccc(-c4ccc(F)cc4)c3)n1)[C@H](CCO)N(C(=O)c1ccc3c(c1)OCO3)C2)N1CCOCC1	32.9	.	.	.	1.3	.	.	.	.
Fc1ccc(C2=CC(c3ccco3)n3ncnc3N2)cc1 (configuration not stated)	.	5.5	3.5	2.1	.	.	.	.	.
SMILES	TAAR1 ag	V1aR counter	OXTR potentiate	OXTR ag	TAAR1 antagonist	TAAR1 ag confirm	Ga16 nonsel ag	TAAR1 desens	Ga16 nonsel ant
CCN(CC)c1ccc(S(=O)(=O)N2CCOCC2)cc1NC(=O)COC(=O)/C=C/c1ccc(O)c(OC)c1	8.8	.	.	.	44.6	.	.	.	.
COc1ccc(NC(=O)N2CCN(c3cccc(C(F)(F)F)c3)CC2)cc1	89.1*	8.5	-9.5	8.7	94.4*	7.9	11.1	20.7	24.3*
NC(COCc1ccccc1)c1csc(Nc2nccc(C(F)(F)F)n2)n1 (configuration not stated)	14.8	.	.	.	-17.1	.	.	.	.
CCOc1ccc(S(=O)(=O)N2CCCCC2)cc1NC(=O)CN1C(=O)NC(CC)(c2ccccc2)C1=O (configuration not stated)	2.4	1.1	-6.9	1.4	17.1	.	.	.	.
CCN(CC)c1ccc(C=C2C(=O)OC(c3ccccc3)OC2=O)cc1 (configuration not stated)	3.8	1.0	-6.4	1.4	11.0	.	.	.	.
O=C(O)C1C2C=CC(C3CC23)C1C(=O)NCCc1ccccc1 (configuration not stated)	90.6*	1.8	-3.5	-0.3	93.2*	96.3*	3.5	97.1*	12.3
CC(NCc1ccc(OCc2ccc(Cl)cc2)cc1)C(O)c1ccccc1 (configuration not stated)	52.4*	6.7	-11.8	18.6	26.5	38.9*	26.9*	48.6*	39.9*
COc1cccc(Nc2nc(C(N)COCc3ccccc3)cs2)n1 (configuration not stated)	58.9*	.	.	.	33.0	80.0*	10.7	55.9*	14.9
CCN1CCCC1CNc1ccc(S(C)(=O)=O)cc1[N+](=O)[O-] (configuration not stated)	-4.2	0.1	-2.2	0.1	10.3	.	.	.	.

Source: PubChem
